Measured values from different studies.
Lines come from different studies, so protocols differ.
LRRK2 G2019S: Leucine-rich repeat serine/threonine-protein kinase 2 (LRRK2, Homo sapiens, UniProt Q5S007, G2019S)
LRRK2: Leucine-rich repeat serine/threonine-protein kinase 2 (LRRK2, Homo sapiens, UniProt Q5S007)

SMILES	target	assay	conditions	measurement	result
C=CC(=O)N1CCC[C@@H](n2nc(-c3ccc(Oc4ccccc4)cc3)c3c(N)ncnc32)C1	LRRK2 G2019S	enzyme activity, inhibitor	1 µM	inhibition	23%
Cc1ccc(NC(=O)c2ccnc(C(F)(F)F)c2)cc1-c1cc(OCCO)nc(N2CCOCC2)c1	LRRK2 G2019S	binding	1 µM	remaining binding	100%
Cc1cc(O)c(-c2ccc([C@@H](C)CN(C)C)cc2)c2c1[nH]c(=O)c1sccc12	LRRK2	enzyme activity, inhibitor	0.1 µM	inhibition	-15.8%
Cc1cc(S(=O)(=O)N[C@H]2CC[C@H](CN3CCN(c4ccc(C5CCC(=O)NC5=O)cc4F)CC3)CC2)ccc1Nc1ncc(C(F)(F)F)c(N2CCC[C@](C)(O)C2)n1 (stereo partly drawn)	LRRK2 G2019S	binding, competition with immobilised ligand	1 µM	remaining binding	4%
CN1CCN(C(=O)c2ccc(NC(=O)Nc3ccc(N(C)c4ccnc(Nc5ccc(CS(C)(=O)=O)cc5)n4)cc3)cc2)CC1	LRRK2 G2019S	binding	1 µM	remaining binding	71%
CC#CC(=O)N1CCC[C@H]1c1nc(-c2ccc(C(=O)Nc3ccccn3)cc2)c2c(N)nccn12	LRRK2 G2019S	enzyme activity, inhibitor	1 µM	inhibition	0%
C[C@]1(O)CCCN(c2nc(Nc3ccc(S(=O)(=O)N[C@H]4CC[C@H](CN5CCN(c6ccc(C7CCC(=O)NC7=O)cc6F)CC5)CC4)cc3F)ncc2C(F)(F)F)C1 (stereo partly drawn)	LRRK2	binding, competition with immobilised ligand	1 µM	remaining binding	97%
CCCCC(=O)Nc1ccc(-c2ccc3ncn(CCC)c(=O)c3c2)cn1	LRRK2	binding, competition with immobilised ligand	0.5 µM	remaining binding	100%
CNS(=O)(=O)c1ccc(Nc2ncc(C(F)(F)F)c(N3CCC[C@](C)(O)C3)n2)c(C)c1	LRRK2 G2019S	binding, competition with immobilised ligand	1 µM	remaining binding	13%
C1=C/COCc2cc(ccc2OCCN2CCCC2)Nc2nccc(n2)-c2cccc(c2)COC/1	LRRK2 G2019S	binding	0.1 µM	remaining binding	100%
COc1ccc2[nH]c3c4[nH]c5ccc(OC)cc5c4c4c(c3c2c1)C(=O)NC4=O	LRRK2	binding	1 µM	remaining binding	2.8%
CC(C)S(=O)(=O)c1ccc2nccc(Nc3ccc4sc(C5CCCC5)nc4c3)c2c1	LRRK2	enzyme activity, inhibitor	1 µM	activity vs control	120%
